The source made the active and inactive calls. No cut-off for these calls is given here.
How the values were obtained:
Human adenovirus 2 = test: Antiviral activity against Human adenovirus 2 infected in HEL cells assessed as reduction of virus-induced cytopathogenicity; assay type: functional, organism-based
Outline: (§1)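 Confluent monolayers were infected with 100 CCID50 of virus (1 CCID50 infects 50% of cultures) or 20 PFU. The cultures were then incubated with varying test compound concentrations. Cytopathicity was scored once it was complete in untreated infected controls.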

[1] = tested on: Vesicular stomatitis virus; test: Antiviral activity against Vesicular stomatitis virus infected in human HeLa cells assessed as reduction of virus-induced cytopathogenicity; assay type: functional, organism-based
Outline: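 Confluent Vero (Coxsackie B4) or HeLa (vesicular stomatitis virus) monolayers in 96-well plates were inoculated with 100 CCID50 virus or 20 PFU and incubated with varying compound concentrations. Cytopathicity was scored once complete in untreated infected controls. […] Two separate experiments were run.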

[2] = tested on: Respiratory syncytial virus; test: Antiviral activity against Respiratory syncytial virus infected in human Hela cells assessed as reduction of virus-induced cytopathogenicity; assay type: functional, organism-based; outline: as §1
Human respirovirus 3 = test: Antiviral activity against Parainfluenza virus 3 infected in African green monkey Vero cells assessed as reduction of virus-induced cytopathogenicity; assay type: functional, organism-based; outline: as §1
Reovirus sp. = test: Antiviral activity against Reovirus infected in African green monkey Vero cells assessed as reduction of virus-induced cytopathogenicity; assay type: functional, organism-based; outline: as §1
Sindbis virus = test: Antiviral activity against Sindbis virus infected in African green monkey Vero cells assessed as reduction of virus-induced cytopathogenicity; assay type: functional, organism-based; outline: as §1
Influenza A virus = test: Antiviral activity against Influenza A virus (A/PR/8/34(H1N1)) infected in MDCK cells assessed as reduction of virus-induced cytopathogenicity; assay type: functional, organism-based; details: A/Puerto Rico/8/1934(H1N1)
Outline: (§2)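 MDCK cells, grown confluent in 96-well plates, were infected with influenza A/PR/8 (H1N1), A/HK/7/87 (H3N2) or B/HK/5/72 at 100 CCID50 or 20 PFU and exposed to varying compound concentrations. Cytopathic effect was recorded when it reached completion in untreated virus controls. EC50 is the concentration that halves virus-induced cytopathicity.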

Influenza B virus = test: Antiviral activity against Influenza B virus (B/HK/5/72) infected in MDCK cells assessed as reduction of virus-induced cytopathogenicity; assay type: functional, cell-based; details: B/Hong Kong/05/1972; outline: as §2
Felid alphaherpesvirus 1 = test: Antiviral activity against Feline herpesvirus infected in CRFK cells assessed as reduction of virus-induced cytopathogenicity; assay type: functional, organism-based; outline: as §1
Feline coronavirus = test: Antiviral activity against Feline coronavirus infected in CRFK cells assessed as reduction of virus-induced cytopathogenicity; assay type: functional, organism-based; outline: as §1
Influenza A virus H3N2 = test: Antiviral activity against Influenza A virus H3N2 infected in MDCK cells assessed as reduction of virus-induced cytopathogenicity; assay type: functional, organism-based; outline: as §2
Cytomegalovirus [3] = test: Antiviral activity against Cytomegalovirus AD-169 infected in HEL cells assessed as reduction of virus-induced cytopathogenicity; assay type: functional, organism-based; details: Human betaherpesvirus 5, AD-169, HEL
Cytomegalovirus [4] = test: Antiviral activity against Cytomegalovirus Davis infected in HEL cells assessed as reduction of virus-induced cytopathogenicity; assay type: functional, organism-based; details: Human betaherpesvirus 5, Davis
[5] = Cytotoxicity against HEL cells assessed as alternation of cell morphology by microscopic analysis; assay type: cell-based; details: human
Human alphaherpesvirus 3 [6] = test: Antiviral activity against Varicella-zoster virus expressing thymidine kinase infected in HEL cells assessed as reduction of virus-induced plaque formation; assay type: functional, organism-based; details: Human alphaherpesvirus 3, HEL
Outline: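 Plaque-reduction assay in HEL cells. TK+ VZV strains were Oka and YS; TK- strains were 07-1 and YS-R. Virus input was 100 PFU, with graded compound concentrations. Plaques were counted once formation was complete in untreated infected controls. […] Two independent experiments were run.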

Human alphaherpesvirus 3 [7] = test: Antiviral activity against thymidine kinase-deficient Varicella-zoster virus infected in HEL cells assessed as reduction of virus-induced plaque formation; assay type: functional, organism-based; details: Human alphaherpesvirus 3, HEL
Outline: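 Plaque-reduction assay in HEL cells. TK+ VZV strains were Oka and YS; TK- strains were 07-1 and YS-R. Virus input was 100 PFU, with graded compound concentrations. Plaques were counted once formation was complete in untreated infected controls. Two independent experiments were run.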

L1210 = test: Cytotoxicity against mouse L1210 cells assessed as inhibition of cell proliferation; assay type: functional, cell-based
CCRF-CEM = test: Cytotoxicity against human CEM cells assessed as inhibition of cell proliferation; assay type: functional, cell-based
HeLa = test: Cytotoxicity against human HeLa cells assessed as inhibition of cell proliferation; assay type: functional, cell-based
[8] = Cytotoxicity against CRFK cells assessed cell viability by MTS assay; assay type: cell-based, Felis catus; details: cat
Outline: (§3)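 Cells were exposed to a range of compound concentrations. Viability was measured by the colorimetric formazan-based MTS assay.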

MDCK = test: Cytotoxicity against MDCK cells assessed cell viability by MTS assay; assay type: cell-based, Canis lupus familiaris; details: dog; outline: as §3
Human alphaherpesvirus 1 = test: Antiviral activity against thymidine kinase-deficient acyclovir-resistant Herpes simplex virus 1 KOS infected in HEL cells assessed as reduction of virus-induced cytopathogenicity; assay type: functional, organism-based; details: Human alphaherpesvirus 1, KOS

SMILES	Activity (Human adenovirus 2)	Activity [1]	Activity [2]	Activity (Human respirovirus 3)	Activity (Reovirus sp.)	Activity (Sindbis virus)	Activity (Influenza A virus)	Activity (Influenza B virus)	Activity (Felid alphaherpesvirus 1)	Activity (Feline coronavirus)	Activity (Influenza A virus H3N2)	EC50 (Cytomegalovirus [3])	EC50 (Cytomegalovirus [4])	MCC [5]	EC50 (Human alphaherpesvirus 3 [6])	EC50 (Human alphaherpesvirus 3 [7])	IC50 (L1210)	IC50 (CCRF-CEM)	IC50 (HeLa)	further results
CCOP(=O)(OCC)[C@@H]1C[C@@H](CN2C(=O)c3cccc4cc([N+](=O)[O-])cc(c34)C2=O)ON1C (relative stereo)	inactive	inactive	inactive	inactive	inactive	inactive	inactive	inactive	inactive	inactive	inactive									
CCOP(=O)(OCC)[C@@H]1C[C@H](CN2C(=O)c3cccc4cc(N)cc(c34)C2=O)ON1C (relative stereo)	inactive	inactive	inactive	inactive	inactive	inactive	inactive	inactive	inactive	inactive	inactive									
CCOP(=O)(OCC)[C@@H]1C[C@H](C(=O)Nc2cc3c4c(cccc4c2)C(=O)N(CCN(CC)CC)C3=O)ON1C (racemic)												100 µM	≥ 100 µM	> 100 µM	> 20 µM	36 µM	16 µM	23 µM	7.3 µM	CC50 [8]: > 100 µM
CCOP(=O)(OCC)[C@@H]1C[C@@H](CN2C(=O)c3cccc4cccc(c34)C2=O)ON1C (relative stereo)	inactive	inactive	inactive	inactive	inactive	inactive	inactive	inactive	inactive	inactive	inactive									
CCOP(=O)(OCC)[C@@H]1C[C@H](CN2C(=O)c3cccc4cccc(c34)C2=O)ON1C (relative stereo)	inactive	inactive	inactive	inactive	inactive	inactive	inactive	inactive	inactive	inactive	inactive									
CCCCN1C(=O)c2cccc3cc(NC(=O)[C@H]4C[C@@H](P(=O)(OCC)OCC)N(C)O4)cc(c23)C1=O (racemic)												> 20 µM	> 20 µM	≥ 100 µM	20 µM	38 µM	28 µM	19 µM		
CCOP(=O)(OCC)[C@@H]1C[C@H](CN2C(=O)c3cccc4cc(NC(C)=O)cc(c34)C2=O)ON1C (relative stereo)	inactive	inactive	inactive	inactive	inactive	inactive	inactive	inactive	inactive	inactive	inactive									
COc1cccc(N2CCN(C3=Nc4c(F)cccc4[C@H](CC(=O)O)N3c3cc(C(F)(F)F)ccc3OC)CC2)c1 [LETERMOVIR]												0.0046 µM								
Nc1nc2c(ncn2COC(CO)CO)c(=O)[nH]1 [GANCICLOVIR]												6.3 µM	7.1 µM	> 100 µM						
CCOP(=O)(OCC)[C@@H]1C[C@@H](CN2C(=O)c3cccc4cc(N)cc(c34)C2=O)ON1C (relative stereo)	inactive	inactive	inactive	inactive	inactive	inactive	inactive	inactive	inactive	inactive	inactive									
CCCN1C(=O)c2cccc3cc(NC(=O)[C@H]4C[C@@H](P(=O)(OCC)OCC)N(C)O4)cc(c23)C1=O (racemic)												45 µM	45 µM	> 100 µM	20 µM	38 µM	76 µM	47 µM	70 µM	CC50 (MDCK): > 100 µM; CC50 [8]: > 100 µM
Nc1nc2c(ncn2COCCO)c(=O)[nH]1 [ACYCLOVIR]														> 250 µM						
CCOP(=O)(OCC)[C@@H]1C[C@@H](C(=O)Nc2cc3c4c(cccc4c2)C(=O)N(CC(C)C)C3=O)ON1C (relative stereo)												> 100 µM	> 100 µM	> 100 µM	> 100 µM	> 100 µM	72 µM	48 µM	56 µM	CC50 (MDCK): > 100 µM
CCCN1C(=O)c2cccc3cc(NC(=O)[C@@H]4C[C@@H](P(=O)(OCC)OCC)N(C)O4)cc(c23)C1=O (racemic)												> 20 µM	45 µM	> 100 µM	28 µM	40 µM	41 µM	28 µM	74 µM	CC50 (MDCK): 46.2 µM
CCOP(=O)(OCC)[C@@H]1C[C@@H](C(=O)Nc2cc3c4c(cccc4c2)C(=O)N(CCN(CC)CC)C3=O)ON1C (racemic)												55 µM	49 µM	≥ 100 µM	> 20 µM	> 20 µM	11 µM	21 µM	13 µM	CC50 (MDCK): > 100 µM
CCCCN1C(=O)c2cccc3cc(NC(=O)[C@@H]4C[C@@H](P(=O)(OCC)OCC)N(C)O4)cc(c23)C1=O (racemic)												> 20 µM	> 20 µM	≥ 100 µM	28 µM	40 µM	85 µM	25 µM	78 µM	CC50 (MDCK): > 100 µM; CC50 [8]: > 100 µM
O=c1[nH]c(=O)n([C@H]2C[C@H](O)[C@@H](CO)O2)cc1/C=C/Br [BRIVUDINE]														> 250 µM	0.029 µM	1 µM				EC50 (Human alphaherpesvirus 1): 2 µM
CCOP(=O)(OCC)[C@@H]1C[C@@H](CN2C(=O)c3cccc4cc(NC(C)=O)cc(c34)C2=O)ON1C (relative stereo)	inactive	inactive	inactive	inactive	inactive	inactive	inactive	inactive	inactive	inactive	inactive									
Nc1ccn(C[C@@H](CO)OCP(=O)(O)O)c(=O)n1 [CIDOFOVIR]													1.02 µM	> 250 µM						
CCOP(=O)(OCC)[C@@H]1C[C@H](CN2C(=O)c3cccc4cc([N+](=O)[O-])cc(c34)C2=O)ON1C (relative stereo)	inactive	inactive	inactive	inactive	inactive	inactive	inactive	inactive	inactive	inactive	inactive									
CCOP(=O)(OCC)[C@@H]1C[C@H](C(=O)Nc2cc3c4c(cccc4c2)C(=O)N(CC(C)C)C3=O)ON1C (racemic)												45 µM	45 µM	> 100 µM			73 µM	26 µM	49 µM	CC50 (MDCK): 51.8 µM; CC50 [8]: > 100 µM
O=c1[nH]cc(F)c(=O)[nH]1 [FLUOROURACIL]																	0.33 µM			

— ChEMBL document CHEMBL3585293, “Design, antiviral and cytostatic properties of isoxazolidine-containing amonafide analogues” (Bioorg Med Chem, 2015)
